From PMC2889672 (Biochemistry, 2010)

Columns and labels:
S. pneumoniae UPPS [1] = biological target: T1, S. pneumoniae UPPS (Streptococcus pneumoniae serotype 4, UniProt Q97SR4); experiment: Photo-cross-linking with Photo-probe and mass spectrometry; type: binding; details: 30 μM UPPS, 30 μM Photo-probe, UV 350 nm 10 min
T1 sequence (Q97SR4 1-252): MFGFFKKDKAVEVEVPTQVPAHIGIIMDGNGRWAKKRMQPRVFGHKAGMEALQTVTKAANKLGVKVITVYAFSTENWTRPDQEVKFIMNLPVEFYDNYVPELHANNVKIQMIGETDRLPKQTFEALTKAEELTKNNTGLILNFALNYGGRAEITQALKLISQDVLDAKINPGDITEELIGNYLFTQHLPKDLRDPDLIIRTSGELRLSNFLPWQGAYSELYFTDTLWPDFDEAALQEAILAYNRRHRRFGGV

S. pneumoniae UPPS [2] = biological target: T1, S. pneumoniae UPPS; experiment: Biomol Green assay of UPPS activity; type: biochemical
In short: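 His-tagged S. pneumoniae UPPS expressed in E. coli BL21(DE3) and purified by Ni-NTA and size exclusion, then mixed 1:2 (w/v) with liposomes of total E. coli lipid extract. Released phosphate quantified with Biomol Green reagent.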

S. pneumoniae UPPS [3] = biological target: T1, S. pneumoniae UPPS; experiment: Protein fluorescence binding experiments; details: excitation 285 nm; 1 μM UPPS, 5 μM compound
In short: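 Intrinsic protein fluorescence: emission scanned 300−500 nm at excitation 285 nm. Buffer: 100 mM HEPES pH 7.3, 0.5 mM MgCl2, 50 mM KCl, 1.25% DMSO. Test compound (final 5 μM) preincubated 15 min with UPPS (final 1 μM) before adding FsPP (15 μM), IsPP (40 μM) or both. Spectra are averages of two scans.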

| SMILES | binding to and modification of UPPS in the absence of substrate (S. pneumoniae UPPS [1]) | IC50 (S. pneumoniae UPPS [2]) | change of intrinsic fluorescence of S. pneumoniae UPPS upon addition of compound (S. pneumoniae UPPS [3]) |
| --- | --- | --- | --- |
| O=C(Nc1ccc(C(=O)c2ccccc2)cc1)C1=C(O)C(CCc2ccccc2)NC1=O (stereo not shown) [Photo-probe, N-(4-Benzoylphenyl)-4-hydroxy-2-oxo-5-phenethyl-2,5-dihydro-1H-pyrrole-3-carboxamide] | bound to and modified UPPS | 630 nM |  |
| CC1(Cc2ccccc2)NC(=O)C(C(=O)Nc2ccc(C3CCCCC3)cc2)=C1O (stereo not shown) [compound 1, 5-benzyl-4-hydroxy-5-methyl-2-oxo-2,5-dihydro-1H-pyrrole-3-carboxylic acid (4-cyclohexylphenyl)amide] |  | 450 nM | increased |
